Test results taken from ChEMBL document CHEMBL1157783, “Synthesis, characterization and vasculoprotective effects of nitric oxide-donating derivatives of chrysin” (Bioorg Med Chem, 2010).
pIC50: −log10 of the molar value. The source made the active and inactive calls. The rule behind the calls is not given here.

Assays:
[1] = Induction of NO release in phosphate buffered saline of pH 7.4 at 100 uM after 1 hr by Griess assay in presence of L-cysteine; format: physicochemical; details: buffer, pH 7.4, 1 h
Summary of the method: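 Incubated 1 h at 37 °C in PBS pH 7.4 with L-cysteine. Reaction mixture treated with Griess reagent (sulfanilamide, N-naphthylethylenediamine dihydrochloride, phosphoric acid) for 10 min at room temperature, then absorbance read at 540 nm. Expressed as percent of a theoretical maximum of 1 mol NO per mol compound. Sodium nitroprusside as positive control.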

[2] = Inhibition of advanced glycation end product formation in phosphate buffered saline at pH 7.4 after 14 days by fluorospectrophotometry in presence of bovine serum albumin; format: physicochemical
[3] = target: Aldo-keto reductase family 1 member B1 (Bos taurus, UniProt P16116); assay: Inhibition of aldose reductase from calf lense by AR assay
HepG2 = assay: Increase in glucose consumption in human HepG2 cells at 10 umol/L after 24 hrs by enzymatic method relative to control blank; format: functional, cell-based
Summary of the method: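 HepG2 cells in high-glucose DMEM with 10% FBS, grown to 80–90% confluence, switched to DMEM with 1% FBS for 12 h, then treated 24 h in the same medium. Medium glucose measured enzymatically with a kit. Consumption taken as blank-well glucose minus remaining glucose, then adjusted for cell number by MTT. Vehicle 0.1% DMSO; mean S.D., n = 3.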

Structure (SMILES)	Activity [1]	pIC50 [2]	pIC50 [3]	Activity (HepG2)
CC(=O)Oc1cc(OCCCCCCO[N+](=O)[O-])cc2oc(-c3ccccc3)cc(=O)c12	1.43%	≤ 3.52	6.38	–
O=c1cc(-c2ccccc2)oc2cc(OCCCCO[N+](=O)[O-])cc(O)c12	1.43%	4.12	6.54	Active
CC(=O)Oc1cc(OCCCCO[N+](=O)[O-])cc2oc(-c3ccccc3)cc(=O)c12	1.48%	≤ 3.52	6.41	–
O=C(CCCCCCO[N+](=O)[O-])OCOc1cc(O)c2c(=O)cc(-c3ccccc3)oc2c1	1.38%	3.86	6.68	Active
O=C(CCCCO[N+](=O)[O-])OCOc1cc(O)c2c(=O)cc(-c3ccccc3)oc2c1	1.26%	4.28	6.89	Active
O=c1cc(-c2ccccc2)oc2cc(O)cc(O)c12 [CHRYSIN]	–	4.20	5.11	inactive
O=c1cc(-c2ccccc2)oc2cc(OCCO[N+](=O)[O-])cc(O)c12	1.67%	≤ 3.52	6.31	Active
N=C(N)NN [PIMAGEDINE]	–	3.08	–	–
O=c1cc(-c2ccccc2)oc2cc(OCCCCCCO[N+](=O)[O-])cc(O)c12	1.21%	≤ 3.52	6.15	Active
O=C(CCO[N+](=O)[O-])OCOc1cc(O)c2c(=O)cc(-c3ccccc3)oc2c1	1.77%	4.36	6.52	–
CC(=O)Oc1cc(OCCO[N+](=O)[O-])cc2oc(-c3ccccc3)cc(=O)c12	1.68%	≤ 3.52	6.07	–
